ChEMBL document CHEMBL1156168, “Eastern extension of azoles as non-nucleoside inhibitors of HIV-1 reverse transcriptase; cyano group alternatives” (Bioorg Med Chem Lett, 2010)

Columns and labels:
MT2 [1] = assay: Cytotoxicity against human MT2 cells infected with HIV1 harboring reverse transcriptase K103N/Y181C mutation by MTT assay; assay type: cell-based
MT2 [2] = assay: Cytotoxicity against human MT2 cells infected with HIV1 harboring reverse transcriptase Y181C mutation by MTT assay; assay type: cell-based
MT2 [3] = assay: (§1) Cytotoxicity against human MT2 cells by MTT assay; assay type: cell-based; conditions: mt2
[4] = tested on: Human immunodeficiency virus 1; assay: Antiviral activity against HIV1 reverse transcriptase Y181C mutant infected in human MT2 cells assessed as inhibition of viral replication by MTT assay; assay type: functional, organism-based; conditions: Human immunodeficiency virus 1, MT2
Summary of the method: (§2)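 HIV-1 (IIIB or RT-variant strain) infection of human MT-2 T-cells. Protection of the infected cells was read out by the MTT colorimetric method.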

[5] = tested on: Human immunodeficiency virus 1; assay: Antiviral activity against HIV1 3B infected in human MT2 cells assessed as inhibition of virus replication by MTT assay; assay type: functional, organism-based; conditions: Human immunodeficiency virus 1, 3B; summary of the method: as §2
[6] = tested on: Human immunodeficiency virus 1; assay: Antiviral activity against HIV1 reverse transcriptase K103N/Y181C double mutant infected in human MT2 cells assessed as inhibition of viral replication by MTT assay; assay type: functional, organism-based; conditions: Human immunodeficiency virus 1, MT2; summary of the method: as §2
[7] = as §1; assay type: cell-based; conditions: MT2 cells

O=C1Nc2ccc(Cl)cc2[C@@](C#CC2CC2)(C(F)(F)F)O1 [EFAVIRENZ]
CC50 (MT2 [1]): > 0.1 µM | CC50 (MT2 [2]): > 0.1 µM | CC50 (MT2 [3]): > 0.1 µM

Cc1cc(C#N)cc(C)c1Oc1nc(Nc2ccc(C#N)cc2)nc(N)c1Br [ETRAVIRINE]
CC50 (MT2 [1]): > 0.1 µM | CC50 (MT2 [2]): > 0.1 µM | EC50 [4]: 0.011 µM | CC50 (MT2 [3]): > 0.1 µM

Fc1cccc(F)c1Cc1cnc(Nc2ccc(Oc3cccnc3)cc2)o1
EC50 [5]: 0.31 µM | CC50 (MT2 [3]): 22 µM

Fc1cccc(F)c1Cc1cnc(Nc2ccc(Oc3ccncc3)c(Cl)c2)o1
EC50 [5]: 0.12 µM | CC50 (MT2 [1]): 17 µM | CC50 (MT2 [2]): 17 µM | EC50 [4]: 2.3 µM | EC50 [6]: 7.2 µM | CC50 (MT2 [3]): 21 µM

Clc1cccc(Cl)c1Cc1nnc(Nc2ccc(COCc3cccnc3)cc2)o1
EC50 [5]: 4.6 µM | CC50 (MT2 [3]): 81 µM

Fc1cccc(F)c1Cc1cnc(Nc2ccc(Oc3cccnc3)c(Cl)c2)o1
EC50 [4]: 3.2 µM | EC50 [6]: 4.5 µM

O=c1ccn(CCOc2ccc(Nc3ncc(Cc4c(F)cccc4F)o3)cc2)c(=O)[nH]1
EC50 [5]: 25 µM | CC50 (MT2 [3]): 73 µM

Fc1cccc(F)c1Cc1cnc(Nc2ccc(-c3ccncc3)c(Cl)c2)o1
EC50 [5]: 0.14 µM | CC50 (MT2 [1]): 9.1 µM | CC50 (MT2 [2]): 11 µM | EC50 [4]: 3.8 µM | EC50 [6]: 5.6 µM | CC50 (MT2 [3]): 9.3 µM

COCc1ccc(Nc2ncc(Cc3c(F)cccc3F)o2)cc1
EC50 [5]: 2.1 µM | CC50 (MT2 [3]): 32 µM

Fc1cccc(F)c1Cc1cnc(Nc2ccc(COc3ccncc3)c(Cl)c2)o1
EC50 [5]: 0.03 µM | CC50 (MT2 [3]): 3.8 µM

OCc1ccc(Nc2ncc(Cc3c(F)cccc3F)o2)cc1Cl
EC50 [5]: 0.26 µM | CC50 (MT2 [3]): 90 µM

N#Cc1ccc(Nc2ncc(Cc3c(F)cccc3F)o2)cc1Cl
EC50 [5]: 0.006 µM

Clc1cccc(Cl)c1Cc1nnc(Nc2ccc(COCc3ccccn3)cc2)o1
EC50 [5]: 5 µM | CC50 (MT2 [3]): > 100 µM

COCc1ccc(Nc2nnc(Cc3c(Cl)cccc3Cl)o2)cc1
EC50 [5]: 4.3 µM | CC50 (MT2 [3]): 100 µM

Cc1cn([C@H]2C=C[C@@H](CO)O2)c(=O)[nH]c1=O [STAVUDINE]
EC50 [5]: 1.4 µM | EC50 [4]: 0.7 µM | EC50 [6]: 0.5 µM

Cc1ccnc2c1NC(=O)c1cccnc1N2C1CC1 [NEVIRAPINE]
CC50 [7]: > 100 µM

Fc1cccc(F)c1Cc1cnc(Nc2ccc(Oc3cccnc3)c(Br)c2)o1
EC50 [5]: 0.034 µM | CC50 (MT2 [3]): 7.5 µM

Clc1cccc(Cl)c1Cc1nnc(Nc2ccc(COCc3ccoc3)cc2)o1
CC50 (MT2 [3]): 21 µM

Clc1cccc(Cl)c1Cc1nnc(Nc2ccc(COCc3ccncc3)cc2)o1
EC50 [5]: 1.6 µM | CC50 (MT2 [3]): 81 µM

Clc1cccc(Cl)c1Cc1nnc(Nc2ccc(COCc3ccccc3)cc2)o1
CC50 (MT2 [3]): 84 µM

OCc1ccc(Nc2ncc(Cc3c(F)cccc3F)o2)cc1
EC50 [5]: 3.8 µM | CC50 (MT2 [3]): > 100 µM

Fc1cccc(F)c1Cc1cnc(Nc2ccc(CCOc3ccncc3)cc2)o1
EC50 [5]: 1.1 µM | CC50 (MT2 [3]): 11 µM

Fc1cccc(F)c1Cc1cnc(Nc2ccc(Oc3ccncc3)cc2)o1
EC50 [5]: 0.19 µM | CC50 (MT2 [1]): 17 µM | CC50 (MT2 [2]): 17 µM | EC50 [4]: 5 µM | EC50 [6]: 12 µM | CC50 (MT2 [3]): 21 µM

OCCc1ccc(Nc2ncc(Cc3c(F)cccc3F)o2)cc1
EC50 [5]: 2.7 µM | CC50 (MT2 [3]): 35 µM

Fc1cccc(F)c1Cc1cnc(Nc2ccc(COc3ccncc3)cc2)o1
EC50 [5]: 0.4 µM | CC50 (MT2 [3]): > 100 µM

Clc1cccc(Cl)c1Cc1nnc(Nc2ccc(COCc3ccco3)cc2)o1
EC50 [5]: 2.8 µM | CC50 (MT2 [3]): 12 µM

Fc1cccc(F)c1Cc1cnc(Nc2ccc(-c3cccnc3)c(Cl)c2)o1
EC50 [5]: 0.073 µM | CC50 (MT2 [1]): 12.5 µM | CC50 (MT2 [2]): 15 µM | EC50 [4]: 6 µM | CC50 (MT2 [3]): 8.9 µM

COCc1ccc(Nc2ncc(Cc3c(Cl)cccc3Cl)o2)cc1
EC50 [5]: 1.2 µM | CC50 (MT2 [3]): 8.1 µM

Clc1cccc(Cl)c1Cc1nnc(Nc2ccc(COCc3ccsc3)cc2)o1
CC50 (MT2 [3]): > 100 µM

Fc1cccc(F)c1Cc1cnc(Nc2ccc(COCc3ccco3)cc2)o1
EC50 [5]: 1.6 µM | CC50 (MT2 [3]): 31 µM

CSCc1ccc(Nc2ncc(Cc3c(F)cccc3F)o2)cc1
EC50 [5]: 1.2 µM | CC50 (MT2 [3]): > 100 µM

[O-][n+]1ccc(OCc2ccc(Nc3ncc(Cc4c(F)cccc4F)o3)cc2Cl)cc1
EC50 [5]: 0.011 µM | CC50 (MT2 [1]): 2.1 µM | CC50 (MT2 [2]): 2.7 µM | CC50 (MT2 [3]): 1.7 µM

O=c1ncccn1SCCc1ccc(Nc2ncc(Cc3c(F)cccc3F)o2)cc1
EC50 [5]: 13 µM | CC50 (MT2 [3]): > 100 µM
